For test [1], the target named is T1, Serine/threonine-protein kinase B-raf (Homo sapiens, UniProt P15056, V600E). Nature of the test: Inhibition of human recombinant N-terminal His-tagged BRAF V600E mutant expressed in Sf9 cells using GST-tagged MEK1 and ATP as substrate incubated for 10 mins prior to ATP addition measured after 45 mins by DELFIA assay. The procedure, abridged: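 Enzyme assay with the V600E BRAF mutant in vitro; inhibition reported as IC50.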

For test [2], the target named is T1, Serine/threonine-protein kinase B-raf. The test is described as follows: Inhibition of BRAF V600E mutant in human WM266.4 cells assessed as inhibition of ERK phosphorylation after 6 hrs by DELFIA assay. Format: cell-based. An outline of the steps:
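In BRAF-dependent WM266.4 cells, inhibition of ERK phosphorylation measured in a cellular assay and reported as IC50.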

The nature of test [3]: Antiproliferative activity against human WM266.4 cells after 6 days by SRB assay. Format: functional. Particulars: WM 266-4, 144 h. An outline of the steps:
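BRAF-dependent WM266.4 melanoma cells; growth inhibition read by SRB staining and reported as GI50.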

These results are taken from ChEMBL document CHEMBL2331450, “Potent BRAF kinase inhibitors based on 2,4,5-trisubstituted imidazole with naphthyl and benzothiophene 4-substituents” (Bioorg Med Chem, 2013).

Each structure is given as a SMILES string. Where only a bound is given, the exact number is not on record here.

T1 sequence (P15056 2-766 V600E limits assumed): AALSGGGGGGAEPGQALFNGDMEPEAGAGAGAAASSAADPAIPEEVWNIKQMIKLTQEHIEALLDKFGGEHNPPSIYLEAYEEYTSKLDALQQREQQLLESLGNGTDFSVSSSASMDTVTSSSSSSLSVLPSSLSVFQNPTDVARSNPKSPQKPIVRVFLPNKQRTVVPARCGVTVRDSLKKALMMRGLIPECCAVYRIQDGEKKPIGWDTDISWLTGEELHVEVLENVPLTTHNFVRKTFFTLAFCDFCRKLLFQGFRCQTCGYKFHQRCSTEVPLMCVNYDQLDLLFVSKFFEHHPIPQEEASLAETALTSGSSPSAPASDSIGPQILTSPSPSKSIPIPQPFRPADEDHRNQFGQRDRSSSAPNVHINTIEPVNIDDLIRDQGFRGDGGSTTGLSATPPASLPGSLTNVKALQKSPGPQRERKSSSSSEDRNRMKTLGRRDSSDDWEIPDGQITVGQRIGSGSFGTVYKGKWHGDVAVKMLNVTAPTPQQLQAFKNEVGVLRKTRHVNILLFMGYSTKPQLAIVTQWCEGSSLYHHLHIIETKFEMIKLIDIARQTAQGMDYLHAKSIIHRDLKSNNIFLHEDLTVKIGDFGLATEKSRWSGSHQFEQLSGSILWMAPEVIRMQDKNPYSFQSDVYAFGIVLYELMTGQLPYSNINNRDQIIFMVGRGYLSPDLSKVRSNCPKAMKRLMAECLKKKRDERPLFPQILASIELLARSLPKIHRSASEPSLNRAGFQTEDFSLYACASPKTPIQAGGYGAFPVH

Consider `CN(C)CCOc1ccc(-c2nc(-c3ccc4c(O)c(F)ccc4c3)c(-c3ccncc3)[nH]2)cc1`, for which the half-inhibitory concentration (IC50) in test [1] amounted to 0.029 µM; in test [2] it was 0.25 µM. In test [3], this molecule yielded a GI50 of 11 µM.

With `CN(C)CCOc1ccc(-c2nc(-c3ccc4cc(F)ccc4c3)c(-c3ccncc3)[nH]2)cc1`, the half-inhibitory concentration (IC50) in test [1] is more than 10 µM.

On to `CN(C)CCOc1ccc(-c2nc(-c3ccc4c(N)nccc4c3)c(-c3ccncc3)[nH]2)cc1`, for which the results for the IC50 in test [1] and in test [2] were 1.1 µM and 5.1 µM, respectively. This molecule came in with a GI50 in test [3] of 5.7 µM.

On to `CN(C)CCOc1ccc(-c2nc(-c3ccc4ccc(=O)[nH]c4c3)c(-c3ccncc3)[nH]2)cc1`, for which the 50% inhibitory concentration (IC50) in test [1] is more than 100 µM.

Consider `CN(C)CCOc1ccc(-c2nc(-c3ccc(Cl)c(Cl)c3)c(-c3ccncc3)[nH]2)cc1`, for which the half-inhibitory concentration (IC50) came to 0.58 µM in test [1] and 5.9 µM in test [2]. The same molecule displayed a concentration for 50% growth inhibition (GI50) in test [3] of 1.6 µM.

As to `CN(C)CCOc1ccc(-c2nc(-c3ccc4c([S+](C)[O-])csc4c3)c(-c3ccncc3)[nH]2)cc1` (configuration not stated), the IC50 in test [1] was more than 10 µM.

As to `CN(C)CCOc1ccc(-c2nc(-c3ccc4cc(O)ccc4c3)c(-c3ccncc3)[nH]2)cc1`, the half-inhibitory concentration (IC50) in test [1] turned out to be 8.8 µM; in test [2], 14 µM. Further, growth in test [3] was halved (GI50) at 4.3 µM.

As to `CN(C)CCOc1ccc(-c2nc(-c3ccc4c(CO)csc4c3)c(-c3ccncc3)[nH]2)cc1`, the half-inhibitory concentration (IC50) in test [1] was more than 10 µM.

Take `CN(C)CCOc1ccc(-c2nc(-c3ccc4ccc(O)cc4c3)c(-c3ccncc3)[nH]2)cc1`: the IC50 in test [1] was determined as 1.4 µM; in test [2] it was 3.6 µM. The concentration for 50% growth inhibition (GI50) in test [3] is 3.2 µM.

As for `CN(C)CCOc1ccc(-c2nc(-c3ccc4c(C(O)C(F)(F)F)csc4c3)c(-c3ccncc3)[nH]2)cc1` (racemic), the half-maximal inhibitory concentration (IC50) came out at 0.33 µM in test [1] and 2.7 µM in test [2]. Also, in test [3], growth was halved (GI50) at 3.1 µM.

In the case of `CCC[S+]([O-])c1csc2cc(-c3nc(-c4ccc(OCCN(C)C)cc4)[nH]c3-c3ccncc3)ccc12` (configuration not stated), the concentration for half-maximal inhibition (IC50) in test [1] is more than 10 µM.

Regarding `CSc1csc2cc(-c3nc(-c4ccc(OCCN(C)C)cc4)[nH]c3-c3ccncc3)ccc12`, the 50% inhibitory concentration (IC50) in test [1] amounted to 14 µM.

For `CN(C)CCOc1ccc(-c2nc(-c3ccc4[nH]c(=O)ccc4c3)c(-c3ccncc3)[nH]2)cc1`, the IC50 in test [1] is more than 100 µM.

Regarding `CN(C)CCOc1ccc(-c2nc(-c3ccc4cc(C(=O)O)ccc4c3)c(-c3ccncc3)[nH]2)cc1`, the 50% inhibitory concentration (IC50) in test [1] was more than 10 µM.

As for `CN(C)CCOc1ccc(-c2nc(-c3ccc4c(O)cccc4c3)c(-c3ccncc3)[nH]2)cc1`, the IC50 was found to be 0.009 µM in test [1] and 0.39 µM in test [2]. In test [3], this molecule yielded a GI50 of 0.22 µM.

In the case of `CN(C)CCOc1ccc(-c2nc(-c3ccc4c(CO)coc4c3)c(-c3ccncc3)[nH]2)cc1`, the IC50 in test [1] was more than 10 µM.

For `CN(C)CCOc1ccc(-c2nc(-c3ccc4c(C=O)csc4c3)c(-c3ccncc3)[nH]2)cc1`, the IC50 in test [1] was more than 10 µM.

As for `CN(C)CCOc1ccc(-c2nc(-c3ccc(C(O)C(F)(F)F)cc3)c(-c3ccncc3)[nH]2)cc1` (racemic), the IC50 in test [1] is more than 10 µM.

`CN(C)CCOc1ccc(-c2nc(-c3ccc(F)c(Cl)c3)c(-c3ccncc3)[nH]2)cc1`: in test [1], the IC50 is more than 10 µM.

For the molecule `CN(C)CCOc1ccc(-c2nc(-c3ccc4c(C(O)C(F)(F)C(F)(F)F)csc4c3)c(-c3ccncc3)[nH]2)cc1` (racemic), in test [1], the half-inhibitory concentration (IC50) was more than 10 µM.

For the molecule `CN(C)CCOc1ccc(-c2nc(-c3ccc4c(C(N)=O)coc4c3)c(-c3ccncc3)[nH]2)cc1`, the 50% inhibitory concentration (IC50) in test [1] is more than 10 µM.

For the molecule `CN(C)CCOc1ccc(-c2nc(-c3ccc4c(O)c(Cl)ccc4c3)c(-c3ccncc3)[nH]2)cc1`, the concentration for half-maximal inhibition (IC50) in test [1] is 0.042 µM; in test [2], 1.25 µM. Moreover, it took 1.1 µM to inhibit growth in test [3] by half (GI50).

`CN(C)CCOc1ccc(-c2nc(-c3ccc4c([C@@H](O)C(F)(F)F)csc4c3)c(-c3ccncc3)[nH]2)cc1`: the IC50 was 0.19 µM in test [1] and 2.3 µM in test [2]. Also, halving of growth in test [3] (GI50) required 2.1 µM.

Take `CN(C)CCOc1ccc(-c2nc(-c3ccc4c(=O)[nH]ccc4c3)c(-c3ccncc3)[nH]2)cc1`: in test [1], the IC50 is more than 10 µM.

Regarding `CN(C)CCOc1ccc(-c2nc(-c3ccc4sc(C(O)C(F)(F)F)cc4c3)c(-c3ccncc3)[nH]2)cc1` (racemic), the IC50 in test [1] is more than 10 µM.

As for `CCC(O)c1csc2cc(-c3nc(-c4ccc(OCCN(C)C)cc4)[nH]c3-c3ccncc3)ccc12` (racemic), the IC50 in test [1] is more than 10 µM.

Consider `CCCSc1csc2cc(-c3nc(-c4ccc(OCCN(C)C)cc4)[nH]c3-c3ccncc3)ccc12`, for which the values for the IC50 in test [1] and in test [2] were 9.4 µM and 31 µM, respectively. Further, the concentration for 50% growth inhibition (GI50) in test [3] worked out at 2.3 µM.
